A short description of experiment [1]: inhibitors of TNFa-induced NFkB p65 translocation, primary screen, imaging, HUVEC, MLSMR starter and 10KST1 sets (AID 438;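 active = inhibition above 20% together with a positive visual image hit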;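 note: compound added about 3h40 before a 20 min TNFalpha stimulation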;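 for inhibition: signal is the nuclear over cytoplasmic p65 intensity ratio per well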). The conditions noted are these: HUVEC TNFa-induced p65 nuclear translocation; cell count: measured here: nuclei count (cytotoxicity indicator), at 2.08 µM unless noted; inhibition: at 2 µM, stronger effect = higher value unless noted.
A short description of experiment [2]: inhibitors of mutant huntingtin aggregation, primary screen, imaging, exon1htt(103Q)mCFP cells, high-content imaging (AID 483;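 active = visual image review flags a hit and inhibition of aggregation exceeds 20%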;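 note: compound exposure lasted 3 days before fixation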;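 for nuclei count: percent of the per-plate median nuclei count of sample wells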). As to conditions: exon1htt(103Q)mCFP cell line, aggregate imaging, at 2 µM; inhibition of aggregation: stronger effect = higher value; nuclei count: measured here: cell count, toxicity.
Experiment [3] can be described thus: inhibitors of E-selectin induction by TNFa, primary screen, imaging, HUVEC, immunofluorescence, MLSMR starter and 10KST1 sets (AID 487;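 active = visually confirmed hit in the image check and inhibition above 20%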;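 for inhibition: signal is fraction of cell area covered by stained E-selectin grains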;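 for nuclei count: 100% = median nuclei count of all wells on the same plate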). The conditions noted are these: HUVEC TNFalpha-induced E-selectin immunofluorescence imaging, at 2 µM; inhibition: stronger effect = higher value; nuclei count: measured here: cell number, toxicity.
The target in experiment [4] is Voltage-gated potassium channel subunit beta-2 (Rattus norvegicus) (UniProt P62483). The experiment in a line: KvBeta enzyme negative modulators, primary screen, biochemical, NADPH fluorescence (AID 622;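 active = fluorescence slope higher than the sample average by over 3 SD, cut at about -0.22 in these data, passing the limit was not always enough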;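 note: slope of raw intensity against log time taken from 70 to 1610 s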). As to conditions: recombinant KvBeta, 4-cyanobenzaldehyde reduction, at 10 µM, stronger effect = higher value.
For experiment [5] the target is unchanged. The experiment in a line: KvBeta positive modulators, primary screen, biochemical, NADPH fluorescence (AID 623;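 active = NADPH fluorescence slope more negative than the mean of all samples by about 3 SD, 99.7% confidence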;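 note: fluorescence intensity change per second fitted from 20 to 320 s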). As to conditions: Recombinant KvBeta, NADPH fluorescence decrease slope, 10 min; at 10 µM; stronger effect = lower value.
The target of experiment [6] is Muscarinic acetylcholine receptor M4 (Homo sapiens) (UniProt P08173). The experiment in a line: compounds altering M4/GIRK thallium flux, either direction, primary screen, M4 allosteric agonist project, cell-based, HEK293 M4/GIRK, BTC-AM (AID 625;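 active = fluorescence slope after compound addition differing from the mean of all tested samples at 99.7% confidence, mostly higher but some lower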;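 note: thallium influx through GIRK channels coupled to M4 in HEK293 cells with BTC-AM dye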). The conditions noted are these: at 10 µM, actives lie on both sides. The gist of the method: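 Material: M4/GIRK1/GIRK2 stable HEK293 cell line. Medium: pH 7.3 thallium assay buffer. Dosing: single compound concentration, 10 µM final. Schedule: 1 h dye loading, 2 min kinetic read. Measured by: kinetic fluorescence with BTC-AM dye. Read-out: post-addition slope, 15–24 s, of baseline-normalized fluorescence. Benchmarks: carbachol and DMSO controls.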

A short description of experiment [7]: inhibitors of Sendai virus-induced IRF3 signaling, primary screen, TLR/RLR signaling modifier project, cell-based, Sendai virus stimulus, luciferase, 10K MLSCN set (AID 602276;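 active = inhibition at or above 50% at 10 µM; inactive = inhibition below 50%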;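 note: firefly luciferase from ISG56 promoter only with Renilla not read in this screen; 0% = Sendai virus plus DMSO and 100% = medium plus DMSO without virus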). The conditions noted are these: HEK293 RL24 IRF3 luciferase reporter, at 10 µM, stronger effect = higher value.
Experiment [8] in a line: inhibitors of poly I:C-induced TLR3 signaling, primary screen, cell-based, poly I:C stimulus, luciferase, 10K MLSCN set (AID 602277). The conditions noted are these: HEK293-TLR3 RL24 IRF3 luciferase reporter, at 10 µM, stronger effect = higher value.
A short description of experiment [9]: inhibitors of Chlamydomonas gravitaxis, primary screen, whole organism, Chlamydomonas reinhardtii, WT vs cilia-less mutant, absorbance, 96-well (AID 463189;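 active = inhibition at or above 50% relative to wild type and mutant plate controls; inactive = inhibition below 50%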;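 note: 0% = wild type cc124 cells in DMSO and 100% = ciliumless bld1 mutant cells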). As to conditions: OD600 absorbance, 2 days, at 10 µM, stronger effect = higher value.

These results are taken from PubChem BioAssay.

Active and inactive are the calls of the source.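 Rule for the calls, unless noted: active = inhibition of the reporter signal at or above 50%; inactive = inhibition below 50%.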

Chain of Voltage-gated potassium channel subunit beta-2 (Rattus norvegicus) (P62483 whole entry, looked up): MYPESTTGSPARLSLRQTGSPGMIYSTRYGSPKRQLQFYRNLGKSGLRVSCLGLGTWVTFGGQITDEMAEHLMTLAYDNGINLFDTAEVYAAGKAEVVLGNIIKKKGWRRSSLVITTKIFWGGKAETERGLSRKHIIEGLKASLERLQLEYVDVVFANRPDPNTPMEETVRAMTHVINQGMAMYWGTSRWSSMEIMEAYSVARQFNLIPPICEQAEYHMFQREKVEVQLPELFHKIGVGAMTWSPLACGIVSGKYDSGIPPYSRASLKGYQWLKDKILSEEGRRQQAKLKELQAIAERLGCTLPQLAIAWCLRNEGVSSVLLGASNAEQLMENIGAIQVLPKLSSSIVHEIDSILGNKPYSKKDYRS
Chain of Muscarinic acetylcholine receptor M4 (Homo sapiens) (P08173 whole entry, looked up): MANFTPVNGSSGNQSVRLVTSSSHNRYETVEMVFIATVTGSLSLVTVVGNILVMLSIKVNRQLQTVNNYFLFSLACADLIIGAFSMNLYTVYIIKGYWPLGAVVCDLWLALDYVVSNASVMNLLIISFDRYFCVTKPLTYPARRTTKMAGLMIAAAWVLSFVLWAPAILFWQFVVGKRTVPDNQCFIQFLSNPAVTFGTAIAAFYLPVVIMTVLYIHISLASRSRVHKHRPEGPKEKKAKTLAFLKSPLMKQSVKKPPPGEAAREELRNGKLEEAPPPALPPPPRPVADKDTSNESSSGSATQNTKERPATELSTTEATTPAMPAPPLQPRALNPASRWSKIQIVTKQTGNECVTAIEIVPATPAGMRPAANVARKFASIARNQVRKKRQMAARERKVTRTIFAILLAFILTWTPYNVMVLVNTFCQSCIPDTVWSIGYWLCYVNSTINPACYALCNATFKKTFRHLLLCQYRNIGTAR

As usually defined, the inhibition is the change of the read-out against control, counted positive when it falls. In [1], `CCCCn1c(O)c(C(C)=Nc2cccc(C(=O)O)c2)c(=O)[nH]c1=O` returned a cell count of 278. In addition, the inhibition in [1] was 6.8% (inactive); in [3] it was -151% (inactive); in [7] it was 4.58% (inactive); in [8], 3.8% (inactive). The inhibition of aggregation in experiment [2] is 4.7% (inactive). Moreover, the nuclei count worked out at 75.2% in [2] and 199% in experiment [3]. For the same compound, the fluorescence slope in experiment [4] was -0.604 (inactive); in experiment [6], 0.00369 (inactive). Also, the NADPH fluorescence slope in [5] was 2.7e-05 (inactive).

`CCOC(=O)C1CCCCC12C(C#N)=C(N)Oc1n[nH]c(C)c12` (stereo not drawn) registered a cell count in experiment [1] of 733. The inhibition is -5.8% (inactive) in experiment [1], -6.6% (inactive) in [3], 17.2% (inactive) in experiment [7] and 21.9% (inactive) in [8]. Also, the inhibition of aggregation in experiment [2] was -12% (inactive). The nuclei count in experiment [2] came to 104%; in experiment [3] it was 110%. The fluorescence slope in experiment [4] is -0.637 (inactive); in experiment [6], 0.00575 (inactive). Besides, the NADPH fluorescence slope in experiment [5] was 1.2e-05 (inactive).

Consider `NC(CCP(=O)(O)O)C(=O)O` (stereo not drawn), for which the inhibition in experiment [9] is 17.2% (inactive).

Compound `Nc1ccccc1C(=O)OC1CSC1` came in with a cell count in [1] of 621. Also, the inhibition in [1] is -8.7% (inactive); in experiment [3] it was -29.1% (inactive); in [7] it was 20.2% (inactive); in experiment [8], 15% (inactive). Moreover, the inhibition of aggregation in [2] is -13.4% (inactive). For the same compound, the nuclei count in experiment [2] was determined as 102%; in experiment [3], 93.5%. Further, the fluorescence slope was -0.559 (inactive) in experiment [4] and 0.00479 (inactive) in [6]. For the same compound, the NADPH fluorescence slope in experiment [5] is -2.7e-06 (inactive).

`O=C(Cn1c2c(c(-c3ccccc3Cl)cc1=O)CCC2)N1CCC2(CC1)OCCO2`: in [1], the cell count amounted to 861. For the same compound, the inhibition in experiment [1] is -5% (inactive); in [3], -175% (inactive); in experiment [7], -8.12% (inactive); in experiment [8], -12.2% (inactive). Further, in experiment [2], the inhibition of aggregation is -9% (inactive). The nuclei count in [2] was 107%; in [3], 125%. Besides, the fluorescence slope was -0.605 (inactive) in experiment [4] and 0.00803 (inactive) in experiment [6]. Further, the NADPH fluorescence slope in experiment [5] was 9.7e-06 (inactive).

The compound `O=C(O)c1nonc1-c1nonc1C(=O)O` displayed a cell count in [1] of 195. Moreover, the inhibition in [1] is -1.9% (inactive); in experiment [3] it was -27.8% (inactive); in experiment [7] it was 17.8% (inactive); in experiment [8] it was 15.2% (inactive). Besides, in [2], the inhibition of aggregation is 14.6% (inactive). Further, the values for the nuclei count in experiment [2] and in experiment [3] were 99.5% and 104%, respectively. The fluorescence slope in experiment [4] was -0.641 (inactive); in experiment [6], 0.00379 (inactive). Further, the NADPH fluorescence slope in [5] was -1.4e-05 (inactive).

The compound `COCCOC(=O)C1=C(N)Oc2c(c(=O)oc3ccccc23)C1c1ccncc1` (stereo not drawn) came in with a cell count in experiment [1] of 329. Moreover, the inhibition in [1] is 2.2% (inactive); in [3], 1.8% (inactive); in experiment [7] it was 14.5% (inactive); in [8], 27.3% (inactive). Also, the inhibition of aggregation in experiment [2] was 1.7% (inactive). Moreover, the nuclei count in experiment [2] came to 73%; in experiment [3], 73.8%. For the same compound, the fluorescence slope is -0.474 (inactive) in experiment [4] and 0.00616 (inactive) in [6]. In addition, in [5], the NADPH fluorescence slope is -1.3e-05 (inactive).

As for `CC12CCCCC1=[N+]([O-])CN2O` (stereo not drawn), the cell count in experiment [1] came out at 725. The inhibition in [1] is -10% (inactive); in experiment [3], -15.8% (inactive); in [7], -0.121% (inactive); in experiment [8], 6.9% (inactive). Also, in experiment [2], the inhibition of aggregation is -27.6% (inactive). In addition, the results for the nuclei count in experiment [2] and in experiment [3] were 99.9% and 118%, respectively. For the same compound, the fluorescence slope in experiment [4] is -0.554 (inactive); in [6], 0.0045 (inactive). Further, the NADPH fluorescence slope in [5] was 1.5e-05 (inactive).
